{"source": "paper PMC10449033", "about": "(European journal of inorganic chemistry, 2023)", "key": {"[1]": {"biological_target": "T1, mitochondrial calcium uniporter (MCU) (Homo sapiens, UniProt Q8NE86)", "T1 sequence (Q8NE86 51-351)": "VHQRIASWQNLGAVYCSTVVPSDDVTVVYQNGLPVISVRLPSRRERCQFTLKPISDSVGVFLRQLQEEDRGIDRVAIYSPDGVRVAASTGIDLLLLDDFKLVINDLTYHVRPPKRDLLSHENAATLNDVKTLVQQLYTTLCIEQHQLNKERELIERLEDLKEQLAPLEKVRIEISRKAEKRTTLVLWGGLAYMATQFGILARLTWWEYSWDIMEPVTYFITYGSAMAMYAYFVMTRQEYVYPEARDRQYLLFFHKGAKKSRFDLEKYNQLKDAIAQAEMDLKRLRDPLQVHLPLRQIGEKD", "T1 sequence (Q9H4I9 48-107 partner limits assumed)": "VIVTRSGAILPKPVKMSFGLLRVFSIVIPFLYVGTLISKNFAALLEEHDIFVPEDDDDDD", "assay": "mCa2+ uptake inhibition in digitonin-permeabilized HeLa cells", "assay_type": "cell-based", "settings": "for mCa2+ uptake inhibition compared to untreated cells: 25 μM complex, digitonin-permeabilized HeLa cells", "outline": "(§1)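 Trypsinised cells permeabilised on ice for 15 min in KCl buffer (HEPES, pH 7.2) with 80 μM digitonin and 1 μM thapsigargin. Resuspended with 1 μM Calcium Green-5N and 2 mM succinate (HeLa 5 × 10^6, HEK293T 1 × 10^7 cells mL−1). Complex equilibrated ~200 s at room temperature, then CaCl2 added (HeLa 10, HEK293T 20 μM). Read ex 488/em 528 every 5 s. Rate from exponential time constant vs untreated; Hill IC50; three biological replicates ± SD.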"}, "[2]": {"biological_target": "T1, mitochondrial calcium uniporter (MCU)", "assay": "mCa2+ uptake inhibition in digitonin-permeabilized HEK293T cells", "assay_type": "cell-based", "outline": "as §1"}, "[3]": {"biological_target": "T1, mitochondrial calcium uniporter (MCU)", "settings": "read-out: mCa2+ uptake inhibition IC50 HeLa, permeabilized HeLa cells, cited from earlier work"}, "[4]": {"biological_target": "T1, mitochondrial calcium uniporter (MCU)", "settings": "read-out: mCa2+ uptake inhibition IC50 HEK293T; permeabilized HEK293T cells; ref [36]; cited from earlier work"}, "[5]": {"biological_target": "T1, mitochondrial calcium uniporter (MCU)", "assay": "Mitochondrial Ca2+ uptake in intact HeLa cells using Rhod 2-AM", "assay_type": "cell-based", "settings": "50 μM, 2 h, 37 °C, histamine 100 μM", "outline": "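About 1 × 10^5 HeLa cells left overnight, then exposed to complex (50 μM) in DMEM/10% FBS for 2 h at 37 °C. Loaded with 2 μM Rhod 2-AM in extracellular medium (1 mM CaCl2, 10 mM glucose, BSA, Pluronic F127) for 30 min in the dark at room temperature. Then 30 min dye-free, 15 min at 37 °C. Confocal imaging, ex 561/em 568–712 nm: ~30 s baseline, then histamine (100 μM), frames every 3 s. Per-cell CTCF expressed as F/F0.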"}, "[6]": {"biological_target": "T1, mitochondrial calcium uniporter (MCU)", "settings": "ref [35],[37],[39],[36]; cited from earlier work"}, "[7]": {"assay": "Cytotoxicity, MTT assay, HEK293T cells", "assay_type": "cell-based", "settings": "human", "outline": "(§2)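 Cells seeded at ~4000 per well and left overnight, then exposed to a range of complex concentrations in medium for 72 h. MTT was added at 1 mg mL−1 in FBS-free DMEM for 3 h, and formazan was dissolved in 8:1 DMSO/glycine buffer (pH 10) for absorbance. Viability was normalised to untreated cells (100%), with Hill fit for IC50. Three independent trials ± SD.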"}, "[8]": {"assay": "Cytotoxicity, MTT assay, HeLa cells", "assay_type": "cell-based", "settings": "human", "outline": "as §2"}, "HeLa cells": {"test_system": "HeLa cells", "assay": "Mitochondrial membrane potential via JC-1 assay, HeLa cells", "assay_type": "cell-based", "settings": "50 μM, 24 h", "outline": "(§3)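 About 1 × 10^5 cells on glass-bottomed dishes, left overnight, then exposed to complex (50 μM) for 24 h at 37 °C. Loaded with 10 μM JC-1 for 30 min in the dark at 37 °C, washed, and imaged in PBS with green (monomer) and red (J-aggregate) filter sets. The positive control was 50 μM CCCP in PBS. Red/green CTCF came from ≥8 cells, normalised to untreated (=1). Three trials ± SD.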"}, "HEK293T cells": {"test_system": "HEK293T cells", "assay": "Mitochondrial membrane potential via JC-1 assay, HEK293T cells", "assay_type": "cell-based", "settings": "50 μM, 24 h", "outline": "as §3"}}, "note": "Like-named read-outs stand apart in the source and are kept apart here.", "data": [{"compound": "O=[N+]([O-])C12CNCCNCC([N+](=O)[O-])(CNCCNC1)CNCCNC2.[Co+3]", "note": "[Compound 1, [Co(diNOsar)]^3+]", "values": [{"measurement": "IC50", "setting": "[1]", "value": "6050 ± 480", "unit": "nM"}, {"measurement": "IC50", "setting": "[2]", "value": "7980 ± 370", "unit": "nM"}]}, {"compound": "N.N.N.N.N.N.N.N.[Cl][Ru+3].[NH]=[Ru][Cl]", "note": "[Ru265]", "values": [{"measurement": "IC50", "setting": "[3]; ref [36]", "value": "3.9 ± 1", "unit": "nM"}, {"measurement": "IC50", "setting": "[4]", "value": "8.6 ± 2.2", "unit": "nM"}]}, {"compound": "N.N.N.N.N.N.N.N.[Cl][Ru+3].[N-]=[Ru][Cl]", "note": "[Ru265]", "values": [{"measurement": "inhibition of histamine-induced mCa2+ uptake in intact cells", "setting": "[5]", "value": "significantly diminish mCa^2+ uptake"}, {"measurement": "inhibition of MCU-mediated mCa2+ uptake in intact HeLa cells", "setting": "[6]", "value": "able to inhibit"}]}, {"compound": "CC12CNCCNCC(C(=O)O)(CNCCNC1)C(=O)NCCNC2.[Co+3]", "note": "[Compound 6, [Co(CO2H,Mesar)]^2+]", "values": [{"measurement": "IC50", "setting": "[1]", "value": "> 25000", "unit": "nM"}, {"measurement": "IC50", "setting": "[2]", "value": "> 25000", "unit": "nM"}]}, {"compound": "NC12CNCCNCC(N)(CNCCNC1)CNCCNC2.[Co+3]", "note": "[Compound 2, [Co(diAMsar)]^3+]", "values": [{"measurement": "viability at 72 h, 1000 µM", "setting": "[7]", "value": 40, "unit": "%"}, {"measurement": "IC50", "setting": "[1]", "value": "> 25000", "unit": "nM"}, {"measurement": "viability at 72 h, 1000 µM", "setting": "[8]", "value": 40, "unit": "%"}, {"measurement": "IC50", "setting": "[2]", "value": "> 25000", "unit": "nM"}]}, {"compound": "CC(CNCCN)(CNCCN)CNCCN.[Co+3]", "note": "[Compound 3, [Co(sen)]^3+]", "values": [{"measurement": "IC50", "setting": "[1]", "value": "160 ± 20", "unit": "nM"}, {"measurement": "mCa2+ uptake inhibition compared to untreated cells", "setting": "[1]", "value": "completely abolish mCa^2+ uptake"}, {"measurement": "depolarization of the mitochondrial membrane potential (JC-1)", "setting": "HeLa cells", "value": "did not lead to depolarization"}, {"measurement": "inhibition of histamine-induced mCa2+ uptake in intact cells", "setting": "[5]", "value": "statistically significant decrease in mCa^2+ uptake"}, {"measurement": "depolarization of the mitochondrial membrane potential (JC-1)", "setting": "HEK293T cells", "value": "did not lead to depolarization"}, {"measurement": "IC50", "setting": "[2]", "value": "180 ± 20", "unit": "nM"}]}, {"compound": "CCOC(=O)C12CNCCNCC(C)(CNCCNC1)CNCCNC2=O.[Co+3]", "note": "[Compound 5, [Co(CO2Et,Mesar)]^2+]", "values": [{"measurement": "IC50", "setting": "[1]", "value": "> 25000", "unit": "nM"}, {"measurement": "IC50", "setting": "[2]", "value": "> 25000", "unit": "nM"}]}, {"compound": "Os245", "values": [{"measurement": "IC50", "setting": "[3]; ref [39]", "value": "103 ± 30", "unit": "nM"}, {"measurement": "inhibition of MCU-mediated mCa2+ uptake in intact HeLa cells", "setting": "[6]", "value": "able to inhibit"}]}, {"compound": "NCCN.NCCN.NCCN.[Co+3]", "note": "[[Co(en)3]^3+]", "values": [{"measurement": "IC50", "setting": "[3]; ref [36]", "value": "115 ± 13", "unit": "nM"}, {"measurement": "inhibition of histamine-induced mCa2+ uptake in intact cells", "setting": "[5]", "value": "cannot"}, {"measurement": "IC50", "setting": "[4]", "value": "76 ± 10", "unit": "nM"}]}, {"compound": "Os245′", "values": [{"measurement": "IC50", "setting": "[3]; ref [39]", "value": "2.3 ± 0.8", "unit": "nM"}]}, {"compound": "CC12CNCCNCC([N+](=O)[O-])(CNCCNC1)CNCCNC2.[Co+3]", "note": "[Compound 4, [Co(MeNOsar)]^3+]", "values": [{"measurement": "IC50", "setting": "[1]", "value": "2910 ± 260", "unit": "nM"}, {"measurement": "mCa2+ uptake inhibition compared to untreated cells", "setting": "[1]", "value": "comparable to that of 1"}, {"measurement": "IC50", "setting": "[2]", "value": "2730 ± 200", "unit": "nM"}]}]}
